Screening data: PubChem, several laboratories
Most compounds without a hit are left out; they make up all but 2.4% or so of the library.
TPT1 inh = inhibitors of Candida albicans tRNA 2'-phosphotransferase TPT1. 0.81% of 300,000 active. recombinant caTPT1, FP RNA substrate dephosphorylation. inhibition, % at 5 µM;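 active = inhibition above the mean of all tested compounds plus 3 SD, set per screening campaign, cut at about 24% in these data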;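 also: plate controls were DMSO alone for no effect and ferristatin control at 100 nM for full effect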
Rin1-Abl PPI inh = human Rin1-Abl interaction inhibition. P00519+Q13671. TR-FRET Rin1/Abl binding, biochemical. inhibition, % at 7.35 µM. 0.4% of 360,000 active. AID 588664; in the data active = inhibition above about 5%, passing the limit was not always enough
Neddylation inh = inhibitors of human cullin neddylation. P61081+Q13564. 0.58% of 360,000 active. TR-FRET cullin neddylation, biochemical. inhibition, % at 25 µM; in the data active = inhibition above about 36%
Rpn11 inh = Rpn11 (human) deubiquitinase inhibition; human 26S proteasome, Ub4-pepOG fluorescence polarization; 20S core pre-blocked with epoxomicin; inhibition, % at 20 µM; O00487; 0.59% of 360,000 active;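 active = inhibition at 20 µM, scaled to each plate's controls, above about 33%, limit read from the data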
HNF4A DNA FP = change in binding of human HNF4 alpha to DNA; activity change, % at 10 µM; P41235; AID 1224865; 0.3% of 360,000 active; HNF4a-FITC DNA binding, fluorescence polarization, 1 h; in the data active = activity change above about 30%, passing the limit was not always enough
CSN inh = inhibitors of human CSN-mediated cullin deneddylation; 0.38% of 360,000 active; Purified CSN, SCF-Nedd8-OG deneddylation, fluorescence polarization; Q92905; inhibition, % at 12.5 µM;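 active = pattern-corrected inhibition above about 35%, with an unprinted fluorescence ratio check between 0.5 and 1.5, limit read from the data, passing the limit was not always enough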;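 also: 0% = enzyme with substrate and 100% = substrate without enzyme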
Target sequence (Q92905 whole entry, looked up, one chain of several): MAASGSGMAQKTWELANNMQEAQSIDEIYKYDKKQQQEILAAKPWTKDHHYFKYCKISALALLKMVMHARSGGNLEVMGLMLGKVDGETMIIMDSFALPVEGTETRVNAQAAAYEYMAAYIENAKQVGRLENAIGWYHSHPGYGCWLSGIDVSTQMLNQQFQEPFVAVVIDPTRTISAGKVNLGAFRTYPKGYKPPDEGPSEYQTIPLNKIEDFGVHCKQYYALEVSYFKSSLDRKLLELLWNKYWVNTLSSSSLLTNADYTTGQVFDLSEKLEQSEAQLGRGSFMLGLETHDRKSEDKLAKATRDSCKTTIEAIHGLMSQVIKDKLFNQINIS
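Detection – fluorescence polarization · System – HEK293T-derived human Csn5 enzyme · Controls – substrate-only high control, full reaction low control · Timing – 90 min, room temperature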
Rin1 Abl conf = Rin1-Abl interaction inhibition confirmation | shares compounds with Rin1-Abl PPI inh | TR-FRET Rin1-Abl binding, purified proteins | inhibition, % at 7.35 µM | 49% of 1,300 active
GFP quencher = quenches GFP fluorescence, counter-screen for Rin1-Abl inhibitors. inhibition, % at 6.75 µM. inhibitors/quenchers counterscreen. shares compounds with Rin1-Abl PPI inh. 8.5% of 1,300 active;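 also: ABL1-eGFP fusion protein alone without its partner RIN1-SBP; 0% = protein with vehicle and 100% = wells lacking protein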
GFP quench DR = GFP fluorescence interference dose response. shares compounds with Rin1-Abl PPI inh. GFP fluorescence interference/quenching counterscreen. IC50, µM. 230 tested, under 10 active. AID 602182; call rule not given here;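 also: ABL1-eGFP fusion protein alone without its RIN1 binding partner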
The depositor's hits bear a star. Rule as the data show it, unless noted: active = inhibition above about 6.5%; inactive = the rest.

Screening O=C(NCCc1ccccc1)C1Cc2c(-c3ccccc3)ccnc2O1 (stereo not drawn) returned Rin1-Abl PPI inh 4, Neddylation inh 5, Rpn11 inh -1, HNF4A DNA FP -5 and CSN inh -2.
For COc1ccccc1CNS(=O)(=O)c1ccc2c(c1)CC(=O)N2C the results were TPT1 inh 4, Rin1-Abl PPI inh 5, Neddylation inh -10, Rpn11 inh 0, HNF4A DNA FP 0 and CSN inh -2.
`Cc1cccc(N(Cc2ccccc2)C(=O)Cc2ccc(S(=O)(=O)N3CCOCC3)s2)c1` gave TPT1 inh 4, Rin1-Abl PPI inh 14*, Neddylation inh -5, Rpn11 inh -3, HNF4A DNA FP 2, CSN inh -2, Rin1 Abl conf 26*, GFP quencher 1 and GFP quench DR >68.
Screening C=CCOc1ccc(/C=N/NC(=O)C(=O)Nc2ccccn2)cc1OC returned TPT1 inh 0, Rin1-Abl PPI inh 6.5*, Neddylation inh -4, Rpn11 inh -4, HNF4A DNA FP 1, CSN inh 4, Rin1 Abl conf 14* and GFP quencher -1.
For O=C1Nc2cccnc2N(C(=O)CCl)c2ccccc21 the results were TPT1 inh 1, Rin1-Abl PPI inh 43*, Neddylation inh 9, Rpn11 inh 4, HNF4A DNA FP 3, CSN inh -5, Rin1 Abl conf -1 and GFP quencher 0.
CC(C)OC(=O)c1nn2c(C(F)(F)F)cc(-c3ccco3)nc2c1Cl was read as TPT1 inh 5, Rin1-Abl PPI inh 2, Neddylation inh 10, HNF4A DNA FP 65* and CSN inh 14.
COc1ccc(C(=O)COC(=O)CNC(=O)c2cc(OC)cc(OC)c2)cc1 was read as TPT1 inh -3, Rin1-Abl PPI inh 2, Neddylation inh -3, Rpn11 inh -4, HNF4A DNA FP -2 and CSN inh -3.
`COc1ccc(CCNC(=O)C2CC(=O)N(CCc3ccc(C)cc3)C2)cc1OC` (stereo not drawn) gave TPT1 inh -1, Rin1-Abl PPI inh -2, Neddylation inh -3, Rpn11 inh 10, HNF4A DNA FP -1 and CSN inh 1.
For O=C1[C@@H](Oc2ccccc2)[C@@H](c2ccccc2)N1c1cccnc1 the results were Rin1-Abl PPI inh 13*, Neddylation inh 3, Rpn11 inh 0, HNF4A DNA FP -6, CSN inh 2, Rin1 Abl conf 10* and GFP quencher -1.
CN1CCN(Cc2oc(CO)cc(=O)c2O)CC1 was read as TPT1 inh 1, Rin1-Abl PPI inh 12*, Neddylation inh 1, Rpn11 inh -5, HNF4A DNA FP 2, CSN inh 1, Rin1 Abl conf -1 and GFP quencher -1.
`O=C(CN1C(=O)c2cccc([N+](=O)[O-])c2C1=O)OCC(=O)N1CCCCC1` gave TPT1 inh 3, Rin1-Abl PPI inh 2, Neddylation inh -11, Rpn11 inh 5, HNF4A DNA FP 4 and CSN inh -6.
For COCCn1c(SCC(=O)Nc2ccc3c(c2)OCCO3)nnc1C(C)C the results were TPT1 inh -5, Rin1-Abl PPI inh 1, Neddylation inh -3, Rpn11 inh -1, HNF4A DNA FP 3 and CSN inh -1.
`O=C(Cc1ccc(Br)cc1)NNC(=O)c1cccs1` gave Rin1-Abl PPI inh 1, Neddylation inh 2, Rpn11 inh 6, HNF4A DNA FP 1 and CSN inh -1.
`Cc1cccc(C(=O)N2CCN(c3ccc(C(F)(F)F)cn3)CC2)c1C` gave TPT1 inh 1, Rin1-Abl PPI inh 0, Neddylation inh 16, Rpn11 inh 0, HNF4A DNA FP 5 and CSN inh 0.
Screening COc1ccc(C(C)C)cc1S(=O)(=O)n1cnc(C)c1 returned TPT1 inh -2, Rin1-Abl PPI inh 8.0*, Neddylation inh 0, Rpn11 inh 4, HNF4A DNA FP 3, CSN inh -4, Rin1 Abl conf -3 and GFP quencher 0.
Screening O=C(NC1(O)C(=O)c2ccccc2C1=O)c1ccccc1 returned TPT1 inh 3, Rin1-Abl PPI inh 28*, Neddylation inh -12, Rpn11 inh 13, HNF4A DNA FP -1, CSN inh 12, Rin1 Abl conf 29*, GFP quencher 2 and GFP quench DR >68.
COc1cccc(N2CC(C(=O)Nc3ccc(C(=O)OC(C)C)cc3)CC2=O)c1 (stereo not drawn) was read as TPT1 inh -3, Rin1-Abl PPI inh 17*, Neddylation inh 5, Rpn11 inh 2, HNF4A DNA FP -2, CSN inh 0, Rin1 Abl conf 14* and GFP quencher -1.
COC(=O)c1ccc(CSc2nnc(CNC(=O)COc3ccc(Cl)cc3)o2)o1 was read as TPT1 inh -2, Rin1-Abl PPI inh 17*, Neddylation inh -1, Rpn11 inh -2, HNF4A DNA FP 2, CSN inh -2, Rin1 Abl conf 19*, GFP quencher 0 and GFP quench DR >68.
CN(CC(=O)Nc1ccc(N2CCOCC2)cc1)C(=O)CCCOc1ccc(Cl)cc1Cl was read as TPT1 inh -4, Rin1-Abl PPI inh 11*, Neddylation inh -2, Rpn11 inh 1, HNF4A DNA FP 2, CSN inh 4, Rin1 Abl conf -2 and GFP quencher 0.
`CCCCCCCCCC(=O)OCC(O)CO` (stereo not drawn) gave TPT1 inh -3, Rin1-Abl PPI inh 1, Neddylation inh 2, Rpn11 inh -5, HNF4A DNA FP 1 and CSN inh 1.
